A selection: hits, their analogues and other compounds. The true share with any hit is near 9.6%.
L major viab: Leishmania major promastigote growth inhibition, primary screen | Leishmania major promastigotes, resazurin fluorescence viability | inhibition, % at 10 µM | 200,000 tested, 9% active; in the data active = inhibition above about 50%;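 note: promastigotes grown with compound for 44 hours at 28 °C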
HCT116 PTEN-null: growth suppression of PTEN-null HCT116, primary screen, cell-based, CellTiter-Glo; HCT116 PTEN-null viability, 60 h; stronger effect = lower value; viability, % at 10 µM; 140,000 tested, 1.2% active;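 active = viability at or below a set limit, 4 SD under the median of all tested compounds, cut at about 3.7% in these data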;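 note: PTEN knockout HCT116 line with beta catenin targeted HCT116 as companion control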
PMI act: activators of human PMI, primary screen, biochemical, fluorescence intensity, near-Km mannose 6-phosphate. purified human PMI, coupled resazurin fluorescence, 20 min; stronger effect = higher value; 1 = vehicle control, 0 substrate-free wells. activation factor at 20 µM. 190,000 tested, 0.005% active;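 active = activation factor of 2 or more at 20 µM, relative to plate controls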
Target sequence (P34949 whole entry, looked up): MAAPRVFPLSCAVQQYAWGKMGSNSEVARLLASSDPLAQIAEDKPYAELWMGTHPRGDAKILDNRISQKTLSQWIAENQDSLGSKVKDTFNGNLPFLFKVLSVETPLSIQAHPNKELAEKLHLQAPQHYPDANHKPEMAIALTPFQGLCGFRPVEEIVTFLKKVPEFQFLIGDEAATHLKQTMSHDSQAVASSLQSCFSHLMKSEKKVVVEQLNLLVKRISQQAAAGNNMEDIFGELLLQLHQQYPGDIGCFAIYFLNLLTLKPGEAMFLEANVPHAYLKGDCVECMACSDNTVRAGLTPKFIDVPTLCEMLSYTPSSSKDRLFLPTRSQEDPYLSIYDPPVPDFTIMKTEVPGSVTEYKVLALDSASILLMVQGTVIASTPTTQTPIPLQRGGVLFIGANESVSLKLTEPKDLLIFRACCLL
HCT116 bCat-KO: primary screen for growth suppressors in beta-catenin knockout HCT116 cells (colon tumor, human); HCT116 beta-catenin knockout viability, CellTiter-Glo, 60 h; stronger effect = lower value; viability, % at 10 µM; 140,000 tested, 1.5% active;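 active = viability at or under a set limit, the compound median less 4 SD, cut at about 6% in these data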;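 note: 0% = Hyamine 1622 control at 20 µM and 100% = untreated cell control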
PMI act satM6P: human PMI activators, high substrate, primary screen, biochemical, fluorescence intensity, near-saturating mannose 6-phosphate. Mannose-6-phosphate isomerase (Homo sapiens), P34949. coupled PMI enzyme assay, resazurin fluorescence, 20 min; stronger effect = higher value; 1 = untreated enzyme, 0 = substrate-free blank. activation factor at 20 µM. AID 1216, 2008. 190,000 tested, 0.34% active;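 active = activation factor of 2 or more at 20 µM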
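Test system: human phosphomannose isomerase with PGI, G6PDH, diaphorase coupling enzymes; Amount: PMI at 15 ng/mL final; Reagent: Mannose-6-phosphate 1.0 mM (near-saturating) plus 0.22 mM NADP+; Timing: 20 min, room temperature; Technique: resorufin fluorescence at Ex 544/Em 590 nm; Dosing: 20 µM single dose.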
* marks the source's active call; other numbers are inactive results; / = no result given.

SMILES	L major viab	HCT116 PTEN-null	PMI act	HCT116 bCat-KO	PMI act satM6P
CCC(C)n1c(O)c(/C=N/Nc2ccccc2)c(=O)[nH]c1=S (stereo unspecified)	81*	87	1.7	85	2.7*
OC(c1ccc(F)cc1)C(c1ccccc1)N1CCOCC1 (stereo unspecified)	-2	102	0.9	97	1
Cc1c(C=O)c2ccccc2n1Cc1cccc(F)c1	-6	84	1.2	85	1.1
CCOC(=O)C(NC(C)=O)C(OC(C)=O)c1cccc(N(CCCl)CCCl)c1 (stereo unspecified)	2	58	1.6	69	2*
COc1ccc(NC2(C#N)CCCCC2)cc1	-1	/	0.9	/	0.5
COc1cc(C)cc(CN2CC=C(c3ccccc3)CC2)c1O	65*	/	0.8	/	0.8
COc1cccc(CN2CCCCC2c2cccnc2)c1 (stereo unspecified)	72*	/	1	100	1
CCC(C)n1c(O)c(/C=N/N2CCOCC2)c(=O)[nH]c1=S (stereo unspecified)	55*	98	1.1	99	1.1
CC1CCC(C(C)C)C(OC(=O)COC(=O)c2ccccc2N)C1 (stereo unspecified)	55*	74	0.9	71	0.9
CCCCn1c(O)c(C=Nc2c(C)n(C)n(-c3ccccc3)c2=O)c(=O)[nH]c1=O	-2	118	1	100	0.9
N=C(N)c1c(O)n(C2CCCCC2)c(=O)n(C2CCCCC2)c1=O	42	13	0.8	30	0.9
CCOP(=O)(OCC)C(NC(C)=O)C(Cl)(Cl)Cl (stereo unspecified)	-7	83	1.1	86	1
COc1ccccc1CN1CCN(Cc2ccc(Cl)cc2)CC1	12	/	1	/	1
C[n+]1c(-c2ccccc2)cc(-c2ccc(Cl)cc2)cc1-c1ccccc1	99*	/	1	/	1
O=C(c1ccc(Cl)cc1)C1CCCN(Cc2ccc3c(c2)OCCO3)C1 (stereo unspecified)	92*	/	0.9	/	0.8
O=C(c1cccc(Cl)c1)C1CCCN(Cc2ccon2)C1 (stereo unspecified)	-3	/	0.9	/	0.9
O=c1[nH]c(=O)n(Cc2ccccc2)c(O)c1C=Nc1ccc(CN2CCOCC2)cc1	7	92	1.2	98	1.1
Fc1ccccc1CNC1CN2CCC1CC2 (stereo unspecified)	-6	/	1.1	/	1.1
Cc1ccc(OP(=O)(NCc2ccccc2)Oc2ccc(C)cc2)cc1	7	82	0.8	79	0.8
CCC12CN3CC(CC)(CN(C1)C3c1cccnc1)C2=O (stereo unspecified)	1	102	0.9	102	1
COc1ccc(OCC(=O)N2CCN(C/C=C/c3ccccc3)CC2)cc1	73*	/	1	/	1
CCCCC(=O)N/N=C/c1c(O)n(C2CC2)c(=S)[nH]c1=O	98*	99	0.8	92	0.9
O=C1C2CCN(CC2)[C@@H]1Cc1ccc2ccccc2c1O	99*	92	0.7	80	0.9
O=[N+]([O-])c1cc(F)c(N2CCCC2)cc1Br	-9	/	0.9	/	0.7
COc1ccc(CCNCc2ccncc2)cc1OC	51*	107	1.1	105	1.2
SMILES	L major viab	HCT116 PTEN-null	PMI act	HCT116 bCat-KO	PMI act satM6P
CCOc1ccc(C(=O)OC2CC3CCC(C2)N3C)cc1 (stereo unspecified)	72*	/	1	/	1
O=C(COc1ccc(Cl)cc1)N1CCN(C/C=C/c2ccccc2)CC1	89*	66	0.9	68	1
O=C1NC(=O)N(c2cccc(Br)c2)C(=O)/C1=C/c1ccsc1	-3	/	1.7	/	1.7
Cc1nc2ccccc2c(=O)n1-c1ccc(Cl)cc1[N+](=O)[O-]	-2	/	1	/	1
CN1C2CCC1CC(OC(=O)c1ccc(Cl)cc1)C2 (stereo unspecified)	97*	98	0.9	89	1
O=[N+]([O-])c1cccc(CN2CCN(Cc3ccc(Br)cc3)CC2)c1	87*	/	1.1	/	1.1
